Results on 27 compounds are retold here after ChEMBL document CHEMBL2434820, “Design, synthesis, and biological evaluation of novel 2-ethyl-5-phenylthiazole-4-carboxamide derivatives as protein tyrosine phosphatase 1B inhibitors with improved cellular efficacy” (Eur J Med Chem, 2013).

The target of test [1] is Tyrosine-protein phosphatase non-receptor type 6 (Homo sapiens, UniProt P29350). The test is described as follows: Inhibition of SHP-1 (unknown origin).
The species entered for test [2] is Homo sapiens. The test is described as follows: Selectivity ratio of IC50 for TCPTP (unknown origin) to IC50 for GST-tagged PTP1B (unknown origin).
The target in test [3] is Receptor-type tyrosine-protein phosphatase F (Homo sapiens, UniProt P10586). Description: Inhibition of LAR (unknown origin).
Sequence of Receptor-type tyrosine-protein phosphatase F (P10586 whole entry): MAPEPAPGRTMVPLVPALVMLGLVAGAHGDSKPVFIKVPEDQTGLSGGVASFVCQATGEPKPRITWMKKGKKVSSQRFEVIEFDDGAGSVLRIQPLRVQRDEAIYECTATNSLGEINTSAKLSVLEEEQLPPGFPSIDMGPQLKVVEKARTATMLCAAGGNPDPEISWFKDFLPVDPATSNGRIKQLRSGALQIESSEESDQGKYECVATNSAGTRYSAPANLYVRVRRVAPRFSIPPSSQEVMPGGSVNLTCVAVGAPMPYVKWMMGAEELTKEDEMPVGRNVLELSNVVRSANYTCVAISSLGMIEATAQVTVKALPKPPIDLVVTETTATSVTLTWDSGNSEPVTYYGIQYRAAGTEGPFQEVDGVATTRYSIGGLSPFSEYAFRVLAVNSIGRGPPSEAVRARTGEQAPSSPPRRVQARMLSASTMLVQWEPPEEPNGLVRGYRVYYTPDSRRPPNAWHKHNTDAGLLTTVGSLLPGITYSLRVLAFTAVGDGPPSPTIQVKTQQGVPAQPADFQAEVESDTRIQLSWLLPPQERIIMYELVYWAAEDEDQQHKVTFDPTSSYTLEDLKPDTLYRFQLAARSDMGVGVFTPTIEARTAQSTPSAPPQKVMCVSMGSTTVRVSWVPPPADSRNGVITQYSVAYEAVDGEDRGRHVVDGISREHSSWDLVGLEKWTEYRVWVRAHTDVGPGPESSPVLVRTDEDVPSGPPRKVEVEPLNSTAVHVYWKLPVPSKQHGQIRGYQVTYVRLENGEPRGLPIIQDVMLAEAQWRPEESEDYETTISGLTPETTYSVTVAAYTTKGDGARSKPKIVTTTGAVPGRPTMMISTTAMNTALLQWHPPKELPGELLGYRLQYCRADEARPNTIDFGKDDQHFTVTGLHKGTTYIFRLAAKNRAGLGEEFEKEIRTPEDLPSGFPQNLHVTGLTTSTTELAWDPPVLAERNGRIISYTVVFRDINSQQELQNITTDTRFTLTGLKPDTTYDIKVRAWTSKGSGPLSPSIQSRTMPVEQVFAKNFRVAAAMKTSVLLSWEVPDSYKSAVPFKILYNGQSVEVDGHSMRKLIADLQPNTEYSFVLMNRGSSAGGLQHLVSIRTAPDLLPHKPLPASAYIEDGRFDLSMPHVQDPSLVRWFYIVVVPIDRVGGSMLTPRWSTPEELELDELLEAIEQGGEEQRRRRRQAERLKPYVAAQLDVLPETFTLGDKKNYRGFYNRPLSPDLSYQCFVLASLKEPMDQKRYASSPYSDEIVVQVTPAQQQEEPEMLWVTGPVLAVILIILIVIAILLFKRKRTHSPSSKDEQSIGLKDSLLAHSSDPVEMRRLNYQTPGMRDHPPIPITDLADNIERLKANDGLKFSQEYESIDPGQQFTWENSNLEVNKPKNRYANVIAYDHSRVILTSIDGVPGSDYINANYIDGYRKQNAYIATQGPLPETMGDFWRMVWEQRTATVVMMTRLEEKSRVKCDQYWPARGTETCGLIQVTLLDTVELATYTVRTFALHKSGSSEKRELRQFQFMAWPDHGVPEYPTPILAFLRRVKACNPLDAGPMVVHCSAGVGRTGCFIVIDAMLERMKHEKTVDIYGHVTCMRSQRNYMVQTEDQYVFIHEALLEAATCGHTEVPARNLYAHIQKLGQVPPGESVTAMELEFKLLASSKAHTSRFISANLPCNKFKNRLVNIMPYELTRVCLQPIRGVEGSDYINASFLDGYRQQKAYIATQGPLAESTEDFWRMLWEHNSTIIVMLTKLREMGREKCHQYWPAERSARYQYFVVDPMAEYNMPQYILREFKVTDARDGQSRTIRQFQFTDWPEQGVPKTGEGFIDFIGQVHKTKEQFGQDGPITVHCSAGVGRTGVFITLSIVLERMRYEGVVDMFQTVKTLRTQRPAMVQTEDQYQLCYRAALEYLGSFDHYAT
For test [4], the target named is T1, Tyrosine-protein phosphatase non-receptor type 2 (Homo sapiens, UniProt P17706).
T1 sequence (P17706 whole entry): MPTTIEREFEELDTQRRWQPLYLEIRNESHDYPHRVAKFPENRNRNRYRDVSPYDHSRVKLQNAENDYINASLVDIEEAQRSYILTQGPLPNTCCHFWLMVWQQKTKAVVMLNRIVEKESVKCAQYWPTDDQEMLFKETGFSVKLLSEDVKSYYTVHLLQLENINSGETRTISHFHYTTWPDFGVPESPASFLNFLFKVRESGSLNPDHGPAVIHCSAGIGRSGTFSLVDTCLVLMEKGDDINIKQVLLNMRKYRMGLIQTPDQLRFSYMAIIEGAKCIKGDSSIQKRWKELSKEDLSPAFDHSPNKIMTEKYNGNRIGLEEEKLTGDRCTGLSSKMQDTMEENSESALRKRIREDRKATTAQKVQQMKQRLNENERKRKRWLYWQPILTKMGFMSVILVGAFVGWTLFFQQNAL
The test is described as follows: Inhibition of TCPTP (unknown origin).

Test [5] concerns the target T2, Tyrosine-protein phosphatase non-receptor type 1 (Homo sapiens, UniProt P18031).
T2 sequence (P18031 whole entry): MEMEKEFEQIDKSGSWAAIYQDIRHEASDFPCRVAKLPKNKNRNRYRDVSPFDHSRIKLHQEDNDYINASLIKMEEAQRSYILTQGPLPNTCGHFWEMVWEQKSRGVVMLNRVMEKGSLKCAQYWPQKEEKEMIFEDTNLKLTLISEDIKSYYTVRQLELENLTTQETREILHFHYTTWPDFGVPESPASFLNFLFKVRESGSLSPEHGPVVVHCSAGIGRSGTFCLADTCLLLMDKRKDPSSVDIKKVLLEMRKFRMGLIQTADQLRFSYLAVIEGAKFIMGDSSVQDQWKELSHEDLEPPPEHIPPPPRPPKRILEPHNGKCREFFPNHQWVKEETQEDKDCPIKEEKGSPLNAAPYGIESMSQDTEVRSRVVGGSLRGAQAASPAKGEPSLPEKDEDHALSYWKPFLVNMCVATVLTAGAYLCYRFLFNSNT
Description: Inhibition of GST-tagged PTP1B (unknown origin) using pNPP as substrate measured for 2 mins by colorimetric analysis.

Test [6] has as its target T3, Tyrosine-protein phosphatase non-receptor type 11 (Homo sapiens, UniProt Q06124).
T3 sequence (Q06124 whole entry): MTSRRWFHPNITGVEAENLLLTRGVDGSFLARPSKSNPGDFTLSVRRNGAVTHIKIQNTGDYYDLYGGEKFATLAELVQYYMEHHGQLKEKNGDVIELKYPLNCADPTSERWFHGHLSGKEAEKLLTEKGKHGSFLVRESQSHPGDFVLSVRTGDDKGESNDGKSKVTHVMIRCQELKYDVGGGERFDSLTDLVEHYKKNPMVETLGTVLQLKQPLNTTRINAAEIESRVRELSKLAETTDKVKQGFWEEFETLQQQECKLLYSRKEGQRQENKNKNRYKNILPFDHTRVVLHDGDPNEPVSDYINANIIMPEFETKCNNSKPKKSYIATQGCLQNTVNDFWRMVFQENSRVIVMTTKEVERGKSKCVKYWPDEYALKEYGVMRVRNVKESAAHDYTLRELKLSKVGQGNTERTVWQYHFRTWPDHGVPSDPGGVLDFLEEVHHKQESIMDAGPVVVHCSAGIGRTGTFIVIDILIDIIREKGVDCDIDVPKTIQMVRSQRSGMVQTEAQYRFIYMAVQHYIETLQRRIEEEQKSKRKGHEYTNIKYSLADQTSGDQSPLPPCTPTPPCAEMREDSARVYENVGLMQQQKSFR
Description: Inhibition of SHP-2 (unknown origin).

The target in test [7] is T4, M-phase inducer phosphatase 2 (Homo sapiens, UniProt P30305).
T4 sequence (P30305 whole entry): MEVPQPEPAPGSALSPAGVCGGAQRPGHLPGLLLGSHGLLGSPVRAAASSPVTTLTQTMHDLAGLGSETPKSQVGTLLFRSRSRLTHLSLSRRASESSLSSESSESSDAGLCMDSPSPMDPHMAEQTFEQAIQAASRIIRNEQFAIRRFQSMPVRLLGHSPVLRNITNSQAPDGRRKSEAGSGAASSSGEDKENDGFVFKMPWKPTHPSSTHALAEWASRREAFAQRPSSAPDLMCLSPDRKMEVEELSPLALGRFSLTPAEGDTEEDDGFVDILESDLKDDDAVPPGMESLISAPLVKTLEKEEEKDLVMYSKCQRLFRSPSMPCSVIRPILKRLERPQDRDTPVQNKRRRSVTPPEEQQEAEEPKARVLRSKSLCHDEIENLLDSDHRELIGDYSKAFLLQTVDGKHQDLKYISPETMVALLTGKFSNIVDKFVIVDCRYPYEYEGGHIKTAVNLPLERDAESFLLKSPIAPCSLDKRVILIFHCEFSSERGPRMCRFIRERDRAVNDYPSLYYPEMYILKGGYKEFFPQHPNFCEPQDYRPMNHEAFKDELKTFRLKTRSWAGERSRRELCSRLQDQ
The test is described as follows: Inhibition of CDC25B (unknown origin).

Test [8] addresses T5, Tyrosine-protein phosphatase non-receptor type 1 (Homo sapiens) (UniProt P18031).
T5 sequence (whole entry): T2 sequence (P18031 whole entry)
Description: Inhibition of PTP1B (unknown origin) expressed in CHO cells over-expressing human IR assessed as increase in insulin-mediated IR-beta phosphorylation preincubated for 2 hrs followed by insulin challenge for 10 mins by Western blotting analysis. In kind it is cell-based. A digest of the protocol: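 CHO cells overexpressing human IR, grown in Ham's F-12 with 10% FBS at 37 °C, 5% CO2. Cells were serum-starved 2 h, then exposed to compound for 2 h (0.2% DMSO vehicle; 1 mM sodium orthovanadate as positive control). They were then stimulated with 10 nM insulin for 10 min. Lysates were run on 8% SDS-PAGE and immunoblotted with anti-pTyr, using β-actin as the loading control.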
For orientation: A western blot detects proteins with antibodies after separation by electrophoresis.

Test [9] addresses T5, Tyrosine-protein phosphatase non-receptor type 1 (Homo sapiens). The settings on record: CHO, 1.25 to 10 uM.

Calls of active or inactive are those of the source. No cut-off for these calls is given here.

Sequence of Tyrosine-protein phosphatase non-receptor type 6 (P29350 whole entry): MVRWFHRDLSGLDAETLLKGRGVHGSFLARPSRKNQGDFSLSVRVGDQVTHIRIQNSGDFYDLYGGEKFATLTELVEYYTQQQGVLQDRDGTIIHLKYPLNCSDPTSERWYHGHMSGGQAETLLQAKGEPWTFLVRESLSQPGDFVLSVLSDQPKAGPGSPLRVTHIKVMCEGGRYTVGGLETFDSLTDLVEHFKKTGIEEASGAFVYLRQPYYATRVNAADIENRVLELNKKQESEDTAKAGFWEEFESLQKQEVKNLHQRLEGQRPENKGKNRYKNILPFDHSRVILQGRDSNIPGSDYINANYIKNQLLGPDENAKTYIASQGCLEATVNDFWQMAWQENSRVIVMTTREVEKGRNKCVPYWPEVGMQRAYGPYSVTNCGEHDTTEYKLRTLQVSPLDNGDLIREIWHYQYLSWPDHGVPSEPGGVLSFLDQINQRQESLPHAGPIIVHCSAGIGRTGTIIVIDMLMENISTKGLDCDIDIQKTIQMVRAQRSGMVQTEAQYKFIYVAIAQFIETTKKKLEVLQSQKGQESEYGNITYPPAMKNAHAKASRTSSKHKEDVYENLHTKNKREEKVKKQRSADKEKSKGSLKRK

For `O=C(O)c1cccc(NC(=O)c2nc([C@H](Cc3ccc(OCc4ccccc4)cc3)NC(=O)C3CCCCC3)sc2-c2ccccc2)c1`, the IC50 is 6.93 µM in test [1]; over 20 µM in test [3]; 3.97 µM in [4]; 1.17 µM in test [5]; 11.7 µM in test [6]; 2.51 µM in test [7]. Further, the Ratio IC50 in [2] is 3.4.
`O=C(O)c1ccc(NC(=O)c2csc([C@H](Cc3ccc(OCc4ccccc4)cc3)NC(=O)C3CCCCC3)n2)cc1` gave an IC50 in test [5] of 4.88 µM. This lies in the single-digit micromolar range.
In test [5], `O=C(CCc1c[nH]c2ccccc12)N[C@@H](Cc1ccc(OCc2ccccc2)cc1)c1nc(C(=O)Nc2ccc(C(=O)O)c(F)c2)c(-c2ccccc2)s1` showed an IC50 of 2.56 µM.
Still for that read-out and setting: next, `O=C(CCc1c[nH]c2ccccc12)N[C@@H](Cc1ccc(OCc2ccccc2)cc1)c1nc(C(=O)Nc2cc(Br)ccc2C(=O)O)c(-c2ccccc2)s1`: 1.18 µM; `COC(=O)c1ccc(NC(=O)c2csc([C@H](Cc3ccc(OCc4ccccc4)cc3)NC(=O)C3CCCCC3)n2)cc1`: 4.42 µM.
Still for that read-out and setting: next, `O=C(CCc1c[nH]c2ccccc12)N[C@@H](Cc1ccc(OCc2ccccc2)cc1)c1nc(C(=O)Nc2ccc(C(=O)O)cc2F)c(-c2ccccc2)s1`: 0.77 µM.
Regarding `O=C(CCc1c[nH]c2ccccc12)N[C@@H](Cc1ccc(OCc2ccccc2)cc1)c1nc(C(=O)Nc2ccc(Cl)c(C(=O)O)c2)c(-c2ccccc2)s1`, the IC50 is 8.79 µM in test [1]; over 20 µM in test [3]; 3.36 µM in [4]; 1.42 µM in test [5]; 6.79 µM in test [6]; 4.94 µM in test [7]. For the same compound, in [2], the Ratio IC50 is 2.4.
For `O=C(CCc1c[nH]c2ccccc12)N[C@@H](Cc1ccc(OCc2ccccc2)cc1)c1nc(C(=O)Nc2cccc(C(=O)O)c2)c(-c2ccccc2)s1`, the IC50 was 7.53 µM in test [1]; over 20 µM in test [3]; 3.38 µM in test [4]; 1.01 µM in [5]; 5.3 µM in [6]; 7.37 µM in test [7]. Also, the Ratio IC50 in [2] was 3.3. Also, the inhibition result in test [8] was “Dose-dependent effect”.
In the case of `O=C(CCc1c[nH]c2ccccc12)N[C@@H](Cc1ccc(OCc2ccccc2)cc1)c1nc(C(=O)Nc2cc(Cl)ccc2C(=O)O)c(-c2ccccc2)s1`, 0.71 µM corresponded to half-maximal inhibition in test [5] (IC50).
In the case of `O=C(CCc1c[nH]c2ccccc12)N[C@@H](Cc1ccc(OCc2ccccc2)cc1)c1nc(C(=O)Nc2cc(C(=O)O)ccc2F)c(-c2ccccc2)s1`, the IC50 was 10.6 µM in test [1]; over 20 µM in test [3]; 3.98 µM in [4]; 1.12 µM in [5]; 10.1 µM in [6]; 9.74 µM in test [7]. In addition, the Ratio IC50 in [2] is 3.6.
`C/C(=C/C(C)=C/c1csc([C@H](Cc2ccc(OCc3ccccc3)cc2)NC(=O)C2CCCCC2)n1)C(=O)O` gave an IC50 in test [5] of 14.7 µM. In addition, the inhibition entry in [8] is “inactive”.
For the compound `COC(=O)c1cccc(NC(=O)c2nc([C@H](Cc3ccc(OCc4ccccc4)cc3)NC(=O)C3CCCCC3)sc2-c2ccccc2)c1`, the half-maximal inhibitory concentration (IC50) in test [5] came to 3.79 µM.
For `CCOC(=O)/C(C)=C\C(C)=C\c1csc([C@H](Cc2ccc(OCc3ccccc3)cc2)NC(=O)C2CCCCC2)n1`, in [8], the inhibition result was “inactive”.
Regarding `O=C(CCc1c[nH]c2ccccc12)N[C@@H](Cc1ccc(OCc2ccccc2)cc1)c1nc(C(=O)Nc2ccccc2C(=O)O)c(-c2ccccc2)s1`, inhibition in [5] was half-maximal at 5.56 µM (IC50).
In turn, `CCOC(=O)/C(C)=C\C(C)=C\c1nc([C@H](Cc2ccc(OCc3ccccc3)cc2)NC(=O)C2CCCCC2)sc1CC(C)C` gave an IC50 in [5] of 9.54 µM. For the same compound, the inhibition entry in [8] is “inactive”.
For the compound `COC(=O)c1cccc(NC(=O)c2nc([C@H](Cc3ccc(OCc4ccccc4)cc3)NC(=O)CCc3c[nH]c4ccccc34)sc2-c2ccccc2)c1`, in test [5], the IC50 stood at 2.68 µM.
Regarding `O=C(O)c1cccc(NC(=O)c2csc([C@H](Cc3ccc(OCc4ccccc4)cc3)NC(=O)C3CCCCC3)n2)c1`, the IC50 in [5] is 6 µM. Against the preceding compound, the IC50 is about 2.2-fold higher.
Regarding `C/C(=C/C(C)=C/c1nc([C@H](Cc2ccc(OCc3ccccc3)cc2)NC(=O)C2CCCCC2)sc1-c1ccccc1)C(=O)O`, the IC50 in test [5] is 10.9 µM. Further, in [9], the inhibition result is “Active”.
Consider `O=C(CCc1c[nH]c2ccccc12)N[C@@H](Cc1ccc(OCc2ccccc2)cc1)c1nc(C(=O)Nc2ccc(F)c(C(=O)O)c2)c(-c2ccccc2)s1`, for which, in [5], inhibition was half-maximal at 1.62 µM (IC50). This lies in the single-digit micromolar range.
Still for that read-out and setting: the value for `O=C(Nc1ccccc1C(=O)O)c1csc([C@H](Cc2ccc(OCc3ccccc3)cc2)NC(=O)C2CCCCC2)n1` was 8.12 µM.
The same measure, in the same setting: next, `COC(=O)c1ccccc1NC(=O)c1csc([C@H](Cc2ccc(OCc3ccccc3)cc2)NC(=O)C2CCCCC2)n1`: 8.79 µM.
Still for that read-out and setting: next, `O=C(CCc1c[nH]c2ccccc12)N[C@@H](Cc1ccc(OCc2ccccc2)cc1)c1nc(C(=O)Nc2ccc(C(=O)O)cc2)c(-c2ccccc2)s1`: 2.28 µM.
`CCOC(=O)/C(C)=C\C(C)=C\c1nc([C@H](Cc2ccc(OCc3ccccc3)cc2)NC(=O)C2CCCCC2)sc1C` registered a half-inhibitory concentration (IC50) in test [5] of 13.5 µM. Besides, the inhibition entry in test [8] was “inactive”.
`O=C(CCc1c[nH]c2ccccc12)N[C@@H](Cc1ccc(OCc2ccccc2)cc1)c1nc(C(=O)Nc2ccc(F)cc2C(=O)O)c(-c2ccccc2)s1` gave an IC50 in [5] of 2.82 µM.
Same read-out and setting: the value for `COC(=O)c1cccc(NC(=O)c2csc([C@H](Cc3ccc(OCc4ccccc4)cc3)NC(=O)C3CCCCC3)n2)c1` was 10.6 µM.
The same measure, in the same setting: the value for `O=C(CCc1c[nH]c2ccccc12)N[C@@H](Cc1ccc(OCc2ccccc2)cc1)c1nc(C(=O)Nc2cccc(F)c2C(=O)O)c(-c2ccccc2)s1` was 4.18 µM.
`CCOC(=O)/C(C)=C\C(C)=C\c1nc([C@H](Cc2ccc(OCc3ccccc3)cc2)NC(=O)C2CCCCC2)sc1-c1ccccc1` yielded an IC50 in test [5] of 8.44 µM. In addition, the inhibition entry in test [8] was “inactive”.

One may read the IC50 as the concentration at which inhibition is half-maximal.
